In ChEMBL document CHEMBL4402517, “Rational modification of Mannich base-type derivatives as novel antichagasic compounds: Synthesis, in vitro and in vivo evaluation” (Bioorg Med Chem, 2019):

Assays:
[1] = (§1) Toxicity in BALB/c mouse infected with Trypanosoma cruzi MHOM/Pe/2011/Arequipa;DTU 5 bloodstream trypomastigote assessed as change in serum aspartate aminotransferase level in acute phase at 20 mg/kg/day, po administered for 5 consecutive days starting from day 8 post infection and measured on day 100 post infection by biochemical assay relative to control; type: organism-based; conditions: in vivo
How it was run: (§2)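 Female BALB/c mice (10–12 weeks, 14–20 g; groups of three) were infected i.p. with 5 × 10^5 Arequipa bloodstream trypomastigotes. Dosing was oral at 20 mg/kg/day for 5 days, from day 8 pi (acute) or day 70 pi (chronic), as a 2 mg/ml suspension in 5% DMSO/0.5% HPMC; controls received vehicle. Cyclophosphamide 200 mg/kg i.p. was given at day 80 pi. Serum was collected 2 days post-treatment and at necropsy by cardiac puncture and compared with infected untreated controls.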

[2] = Genotoxicity in Salmonella typhimurium TA1535 harboring pSK1002 assessed as survival at 0.016 mg/ml in presence of Sprague-Dawley rat liver S9 fraction metabolic activation by SOS/umu assay relative to control; type: toxicity, subcellular; conditions: salmonella enterica subsp. enterica serovar typhimurium, read-out: Survival
How it was run: (§3)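 Survival of S. typhimurium TA1535/pSK1002 exposed to a range of compound concentrations with or without S9 mix in 96-well format. Survival percentage measured as the cytotoxicity arm of the SOS/umu test. Concentrations with survival ≥80% are counted as non-cytotoxic.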

[3] = Genotoxicity in Salmonella typhimurium TA1535 harboring pSK1002 assessed as survival at 0.008 mg/ml in absence of Sprague-Dawley rat liver S9 fraction metabolic activation by SOS/umu assay relative to control; type: toxicity; conditions: salmonella enterica subsp. enterica serovar typhimurium, read-out: Survival; how it was run: as §3
[4] = (§4) Toxicity in BALB/c mouse infected with Trypanosoma cruzi MHOM/Pe/2011/Arequipa;DTU 5 bloodstream trypomastigote assessed as decrease in serum aspartate aminotransferase level in chronic phase at 20 mg/kg/day, po administered for 5 consecutive days starting from day 70 post infection and measured at day 76 post infection relative to control; type: organism-based; parameters: scale not given: the % may be the effect or the level left; conditions: in vivo; how it was run: as §2
[5] = Genotoxicity in Salmonella typhimurium TA1535 harboring pSK1002 assessed as survival at 0.25 mg/ml in absence of Sprague-Dawley rat liver S9 fraction metabolic activation after by SOS/umu assay relative to control; type: toxicity; conditions: salmonella enterica subsp. enterica serovar typhimurium, read-out: Survival; how it was run: as §3
[6] = Genotoxicity in Salmonella typhimurium TA1535 harboring pSK1002 assessed as umu gene induction at 0.125 mg/ml in absence of Sprague-Dawley rat liver S9 fraction metabolic activation by SOS/umu assay relative to control; type: toxicity; conditions: salmonella enterica subsp. enterica serovar typhimurium, read-out: FC
How it was run: (§5)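 umu induction in S. typhimurium TA1535/pSK1002, with or without S9 mix, in 96-well format. β-galactosidase read colorimetrically with ONPG substrate. Output given as relative units and induction factor (IF). The run is valid if positive controls reach IF ≥2. A compound counts as genotoxic at IF ≥2 at a concentration giving ≥80% bacterial survival.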

[7] = (§6) Toxicity in BALB/c mouse infected with Trypanosoma cruzi MHOM/Pe/2011/Arequipa;DTU 5 bloodstream trypomastigote assessed as decrease in serum alkaline phosphatase level in acute phase at 20 mg/kg/day, po administered for 5 consecutive days starting from day 8 post infection and measured at day 14 post infection by biochemical analysis relative to control; type: organism-based; parameters: scale not given: the % may be the effect or the level left; conditions: in vivo; how it was run: as §2
[8] = Genotoxicity in Salmonella typhimurium TA1535 harboring pSK1002 assessed as umu gene induction at 0.016 mg/ml in absence of Sprague-Dawley rat liver S9 fraction metabolic activation by SOS/umu assay relative to control; type: toxicity; conditions: salmonella enterica subsp. enterica serovar typhimurium, read-out: FC; how it was run: as §5
[9] = Genotoxicity in Salmonella typhimurium TA1535 harboring pSK1002 assessed as survival at 0.004 mg/ml in presence of Sprague-Dawley rat liver S9 fraction metabolic activation by SOS/umu assay relative to control; type: toxicity, subcellular; conditions: salmonella enterica subsp. enterica serovar typhimurium, read-out: Survival; how it was run: as §3
[10] = Genotoxicity in Salmonella typhimurium TA1535 harboring pSK1002 assessed as umu gene induction at 1 mg/ml in absence of Sprague-Dawley rat liver S9 fraction metabolic activation by SOS/umu assay relative to control; type: toxicity; conditions: salmonella enterica subsp. enterica serovar typhimurium, read-out: FC; how it was run: as §5
[11] = Genotoxicity in Salmonella typhimurium TA1535 harboring pSK1002 assessed as umu gene induction at 0.031 mg/ml in presence of Sprague-Dawley rat liver S9 fraction metabolic activation by SOS/umu assay relative to control; type: toxicity, subcellular; conditions: salmonella enterica subsp. enterica serovar typhimurium, read-out: FC; how it was run: as §5
[12] = as §6, with “serum urea” for “serum alkaline phosphatase”, “measured on” for “measured at”, “day 100” for “day 14”; type: organism-based; parameters: scale not given: the % may be the effect or the level left; conditions: in vivo; how it was run: as §2
[13] = Genotoxicity in Salmonella typhimurium TA1535 harboring pSK1002 assessed as umu gene induction at 0.25 mg/ml in absence of Sprague-Dawley rat liver S9 fraction metabolic activation by SOS/umu assay relative to control; type: toxicity; conditions: salmonella enterica subsp. enterica serovar typhimurium, read-out: FC; how it was run: as §5
[14] = Genotoxicity in Salmonella typhimurium TA1535 harboring pSK1002 assessed as survival at 0.004 mg/ml in absence of Sprague-Dawley rat liver S9 fraction metabolic activation by SOS/umu assay relative to control; type: toxicity; conditions: salmonella enterica subsp. enterica serovar typhimurium, read-out: Survival; how it was run: as §3
[15] = test system: Trypanosoma cruzi; assay: Antitrypanosomal activity against Trypanosoma cruzi MHOM/Pe/2011/Arequipa;DTU 5 bloodstream trypomastigotes infected in BALB/c mouse assessed as decrease in splenomegaly in chronic phase at 20 mg/kg/day, po administered for 5 consecutive days starting from day 70 post infection relative to untreated control; type: functional; parameters: scale not given: the % may be the effect or the level left
How it was run: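 Female BALB/c mice (three per group) were infected i.p. with 5 × 10^5 Arequipa trypomastigotes and dosed orally at 20 mg/kg/day for 5 days in 5% DMSO/0.5% HPMC. Controls were uninfected and vehicle-only groups. At the end of the experiment spleens were weighed and expressed as % of body weight.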

[16] = Genotoxicity in Salmonella typhimurium TA1535 harboring pSK1002 assessed as survival at 0.002 mg/ml in presence of Sprague-Dawley rat liver S9 fraction metabolic activation by SOS/umu assay relative to control; type: toxicity, subcellular; conditions: salmonella enterica subsp. enterica serovar typhimurium, read-out: Survival; how it was run: as §3
[17] = Genotoxicity in Salmonella typhimurium TA1535 harboring pSK1002 assessed as survival at 0.016 mg/ml in absence of Sprague-Dawley rat liver S9 fraction metabolic activation by SOS/umu assay relative to control; type: toxicity; conditions: salmonella enterica subsp. enterica serovar typhimurium, read-out: Survival; how it was run: as §3
[18] = Genotoxicity in Salmonella typhimurium TA1535 harboring pSK1002 assessed as survival at 0.031 mg/ml in absence of Sprague-Dawley rat liver S9 fraction metabolic activation by SOS/umu assay relative to control; type: toxicity; conditions: salmonella enterica subsp. enterica serovar typhimurium, read-out: Survival; how it was run: as §3
[19] = Genotoxicity in Salmonella typhimurium TA1535 harboring pSK1002 assessed as survival at 0.063 mg/ml in presence of Sprague-Dawley rat liver S9 fraction metabolic activation by SOS/umu assay relative to control; type: toxicity, subcellular; conditions: salmonella enterica subsp. enterica serovar typhimurium, read-out: Survival; how it was run: as §3
[20] = Genotoxicity in Salmonella typhimurium TA1535 harboring pSK1002 assessed as umu gene induction at 0.5 mg/ml in absence of Sprague-Dawley rat liver S9 fraction metabolic activation by SOS/umu assay relative to control; type: toxicity; conditions: salmonella enterica subsp. enterica serovar typhimurium, read-out: FC; how it was run: as §5
[21] = Genotoxicity in Salmonella typhimurium TA1535 harboring pSK1002 assessed as umu gene induction at 0.002 mg/ml in presence of Sprague-Dawley rat liver S9 fraction metabolic activation by SOS/umu assay relative to control; type: toxicity, subcellular; conditions: salmonella enterica subsp. enterica serovar typhimurium, read-out: FC; how it was run: as §5
[22] = Genotoxicity in Salmonella typhimurium TA1535 harboring pSK1002 assessed as umu gene induction at 0.004 mg/ml in presence of Sprague-Dawley rat liver S9 fraction metabolic activation by SOS/umu assay relative to control; type: toxicity, subcellular; conditions: salmonella enterica subsp. enterica serovar typhimurium, read-out: FC; how it was run: as §5
[23] = as §4, with “as change” for “as decrease”, “infection” for “infection and”, “measured on” for “measured at”, “day 100” for “day 76”; type: organism-based; conditions: in vivo; how it was run: as §2
[24] = as §1, with “alanine” for “aspartate”, “analysis” for “assay”; type: organism-based; conditions: in vivo; how it was run: as §2

Structure (SMILES)	Activity [1] [%]	viability at 0.016 mg/ml [2] [%]	viability at 0.008 mg/ml [3] [%]	Activity [4]	viability at 0.25 mg/ml [5] [%]	fold induction at 0.125 mg/ml [6]	Activity [7]	fold induction at 0.016 mg/ml [8]	viability at 0.004 mg/ml [9] [%]	fold induction at 1 mg/ml [10]	fold induction at 0.031 mg/ml [11]	Activity [12]	fold induction at 0.25 mg/ml [13]	viability at 0.004 mg/ml [14] [%]	Activity [15] [%]	viability at 0.002 mg/ml [16] [%]	viability at 0.016 mg/ml [17] [%]	viability at 0.031 mg/ml [18] [%]	viability at 0.063 mg/ml [19] [%]	fold induction at 0.5 mg/ml [20]	also measured
O=C(CCN1CCN(c2ccc(Cl)cc2)CC1)c1ccc(O)cc1	> 10	106	128	<= 10%	152	0.45	<= 10%	0.66	108	0.12	0.83	<= 10%	0.49	140	81	111	130	107	86.7	0.26	fold induction at 0.002 mg/ml [21]: 0.74; fold induction at 0.004 mg/ml [22]: 0.71
O=C(Cn1ccnc1[N+](=O)[O-])NCc1ccccc1 [BENZNIDAZOLE]												<= 20%									Activity [23]: > 10%; Activity [24]: > 10%
O=C(CCN1CCN(c2ccc(C(F)(F)F)cc2)CC1)c1ccc(O)cc1	> 10	110	133	<= 10%	149	0.7	<= 30%	0.74	112	0.16	0.87		0.52	127	66	108	127	112	92.9	0.43	Activity [23]: > 10%; Activity [24]: > 10%; fold induction at 0.002 mg/ml [21]: 0.89; fold induction at 0.004 mg/ml [22]: 0.77
